Laboratory results taken from ChEMBL document CHEMBL3576854, “Northalrugosidine is a bisbenzyltetrahydroisoquinoline alkaloid from Thalictrum alpinum with in vivo antileishmanial activity” (J Nat Prod, 2015).

How the values were obtained:
[1] = Selectivity index, ratio of IC50 for HT-29 cells to IC50 for transgenic DsRed2 Leishmania donovani promastigotes strain LV82; assay type: toxicity, cell-based; conditions: human; read-out: Ratio IC50
Procedure, shortened: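 Ratio of the HT-29 cytotoxicity IC50 (72 h, sulforhodamine B) to the IC50 against DsRed2 L. donovani LV 82 promastigotes (72 h at 23 °C, flow cytometry).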

HT-29 = test: Cytotoxicity against human HT-29 cells assessed as inhibition of cell survival after 72 hrs by sulforhodamine B assay; assay type: cell-based; conditions: HT-29, 72 h
Procedure, shortened: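 HT-29 cells, 9500 per well, exposed to a concentration series in triplicate for 72 h. Controls: 10% DMSO in water (negative) and paclitaxel in that carrier (positive).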

Leishmania donovani [2] = test: Antileishmanial activity against transgenic DsRed2 Leishmania donovani promastigotes strain LV82 assessed as parasite killing after 72 hrs by flow cytometry; assay type: functional, organism-based; conditions: LV82, 72 h
Leishmania donovani [3] = test: Antileishmanial activity against Leishmania donovani […] stain LV82 infected in iv dosed BALB/c mouse assessed as parasite burden reduction in spleen cells after 2 weeks of postinjection by Giemsa staining-light microscopy; assay type: functional, organism-based
Procedure, shortened: (§1)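 BALB/c mice infected by tail vein with 10^7 L. donovani LV 82 amastigotes; treated iv two weeks post-infection (100 µL; 2.8, 5.6 or 11.1 mg/kg in 10% DMSO/PBS; vehicle negative control; sodium stibogluconate 70 mg/kg positive control). Sacrificed two weeks later; liver and spleen weighed, impression smears MeOH-fixed, Giemsa-stained, amastigotes counted per 1000 host nuclei by light microscopy; LDU = organ weight (g) × that count.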

Mus musculus = test: Toxicity in BALB/c mouse at 2.8 to 70 mg/kg, iv after 2 weeks; assay type: organism-based; conditions: in vivo, 336 h, in the assay text read “2.8 to 11.1 mg/kg” for “2.8 to 70 mg/kg”
Procedure, shortened: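 Infected BALB/c mice (about 18 g) watched for overt toxicity over two weeks after one 100 µL iv dose in 10% DMSO/PBS: vehicle, test doses 2.8, 5.6 or 11.1 mg/kg, or sodium stibogluconate 70 mg/kg.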

Leishmania donovani [4] = test: Antileishmanial activity against Leishmania donovani promastigotes stain LV82 infected in iv dosed BALB/c mouse assessed as parasite burden reduction in liver cells after 2 weeks of postinjection by Giemsa staining-light microscopy; assay type: functional, organism-based; procedure, shortened: as §1

| Compound | selectivity ratio [1] | IC50 (HT-29) [µM] | IC50 (Leishmania donovani [2]) [µM] | inhibition (Leishmania donovani [3]) | Activity (Mus musculus) | inhibition (Leishmania donovani [4]) |
| --- | --- | --- | --- | --- | --- | --- |
| COc1ccc2cc1Oc1ccc(cc1)C[C@H]1c3cc(OC)c(OC)c(c3CCN1C)Oc1c(O)c(OC)cc3c1[C@H](C2)N(C)CC3 [THALRUGOSIDINE] | 3.6 | 3.6 | 1 |  |  |  |
| COc1ccc2cc1Oc1ccc(cc1)C[C@H]1c3cc(OC)c(OC)c(c3CCN1C)Oc1c(OC)c(OC)cc3c1[C@H](C2)N(C)CC3 [THALIDASINE] | 0.5 | 5.5 | 10.1 |  |  |  |
| COc1ccc2cc1Oc1ccc(cc1)C[C@H]1c3cc(OC)c(OC)c(c3CCN1C)Oc1c(O)c(OC)cc3c1[C@H](C2)NCC3 | 29.3 | 8.2 | 0.28 | Dose-dependent effect | Non-toxic | Dose-dependent effect |
